According to ChEMBL document CHEMBL4196121, “Meridianin D Analogues Display Antibiofilm Activity against MRSA and Increase Colistin Efficacy in Gram-Negative Bacteria” (ACS Med Chem Lett, 2018):
Calls of active or inactive are those of the source. The rule behind the calls is not given here.

Legend:
Staphylococcus aureus = experiment: Inhibition of biofilm formation in methicillin-resistant Staphylococcus aureus ATCC 43300 after 24 hrs by crystal violet staining based method; format: functional, organism-based; details: for IC50: ATCC 43300, 24 h
How it was run: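 Read-out is the IC50, taken as the compound concentration that inhibits 50% of MRSA 43300 biofilm formation.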

Escherichia coli [1] = experiment: Antibacterial activity against Escherichia coli ATCC 25922 expressing mcr1 gene after 16 hrs by broth microdilution assay; format: organism-based; details: in vitro
Acinetobacter baumannii [2] = experiment: Antibacterial activity against Acinetobacter baumannii ATCC 17978 expressing mcr1 gene after 16 hrs by broth microdilution assay; format: organism-based; details: in vitro
Klebsiella pneumoniae [3] = experiment: Antibacterial activity against Klebsiella pneumoniae isolate B9 after 16 hrs by broth microdilution assay; details: in vivo
Acinetobacter baumannii [4] = experiment: Antibacterial activity against Acinetobacter baumannii ATCC 17978 after 16 hrs by broth microdilution assay; format: organism-based
Acinetobacter baumannii [5] = experiment: Antibacterial activity against Acinetobacter baumannii ATCC 19606 after 16 hrs by broth microdilution assay; format: organism-based, ATCC 19606 = CIP 70.34 = JCM 6841
Acinetobacter baumannii [6] = experiment: Antibacterial activity against Acinetobacter baumannii isolate 5075 after 16 hrs by broth microdilution assay; format: organism-based
Acinetobacter baumannii [7] = experiment: Antibacterial activity against Acinetobacter baumannii isolate 3941 after 16 hrs by broth microdilution assay; format: organism-based
Escherichia coli [8] = experiment: Antibacterial activity against Escherichia coli ATCC 25922 after 16 hrs by broth microdilution assay; format: organism-based
Klebsiella pneumoniae [9] = experiment: Antibacterial activity against Klebsiella pneumoniae ATCC 2146 expressing NDM1 gene after 16 hrs by broth microdilution assay; format: organism-based
Acinetobacter baumannii [10] = experiment: Antibacterial activity against Acinetobacter baumannii isolate 4106 after 16 hrs by broth microdilution assay; format: organism-based
Klebsiella pneumoniae [11] = experiment: Antibacterial activity against Klebsiella pneumoniae isolate C3 after 16 hrs by broth microdilution assay

Structure (SMILES)	IC50 (Staphylococcus aureus)	Activity (Staphylococcus aureus)	MIC (Escherichia coli [1])	MIC (Acinetobacter baumannii [2])	MIC (Klebsiella pneumoniae [3])	MIC (Acinetobacter baumannii [4])	MIC (Acinetobacter baumannii [5])	MIC (Acinetobacter baumannii [6])	MIC (Acinetobacter baumannii [7])	MIC (Escherichia coli [8])	MIC (Klebsiella pneumoniae [9])	MIC (Acinetobacter baumannii [10])	MIC (Klebsiella pneumoniae [11])
Nc1nccc(-c2c[nH]c3cccc(Br)c23)n1	> 100 µM												
Cc1ccc(S(=O)(=O)n2cc(C(=O)/C=C/N(C)C)c3ccc(I)cc32)cc1		Active											
CCCCCn1cc(-c2ccnc(N)n2)c2cc(Br)ccc21.Cl	> 100 µM		> 200 µM	> 200 µM	> 200 µM	> 200 µM	> 200 µM	> 200 µM	> 200 µM	> 200 µM	> 200 µM	> 200 µM	> 200 µM
CC(C)Cn1cc(-c2ccnc(N)n2)c2ccc(Br)cc21.Cl	> 100 µM		> 200 µM	> 200 µM	> 200 µM	> 200 µM	> 200 µM	> 200 µM	> 200 µM	> 200 µM	> 200 µM	> 200 µM	> 200 µM
CCNc1nccc(-c2cn(C)c3cc(Br)ccc23)n1.Cl		inactive	> 200 µM	> 200 µM	> 200 µM	> 200 µM	> 200 µM	> 200 µM	> 200 µM	> 200 µM	> 200 µM	> 200 µM	> 200 µM
Cl.Nc1nccc(-c2c[nH]c3ccc(F)cc23)n1	> 100 µM		> 200 µM	> 200 µM	> 200 µM	> 200 µM	> 200 µM	> 200 µM	> 200 µM	> 200 µM	> 200 µM	> 200 µM	> 200 µM
Cl.Nc1nccc(-c2c[nH]c3cc(F)ccc23)n1	> 100 µM		> 200 µM	> 200 µM	> 200 µM	> 200 µM	> 200 µM	> 200 µM	> 200 µM	> 200 µM	> 200 µM	> 200 µM	> 200 µM
Cl.Nc1nccc(-c2c[nH]c3ccc(Cl)cc23)n1		inactive	> 200 µM	> 200 µM	> 200 µM	> 200 µM	> 200 µM	> 200 µM	> 200 µM	> 200 µM	> 200 µM	> 200 µM	> 200 µM
CCCn1cc(-c2ccnc(N)n2)c2ccc(I)cc21.Cl		inactive	> 200 µM	> 200 µM	> 200 µM	> 200 µM	> 200 µM	> 200 µM	> 200 µM	> 200 µM	> 200 µM	> 200 µM	> 200 µM
Nc1nccc(-c2c[nH]c3c(Br)cccc23)n1	99.8 µM												
Cc1ccc(S(=O)(=O)n2cc(C(=O)/C=C/N(C)C)c3ccc(F)cc32)cc1		Active											
Cl.Nc1nccc(-c2cn(Cc3ccccc3)c3ccc(Br)cc23)n1			> 200 µM	> 200 µM	> 200 µM	> 200 µM	> 200 µM	> 200 µM	> 200 µM	> 200 µM	> 200 µM	> 200 µM	> 200 µM
